Experimental data published in ChEMBL document CHEMBL4138161, “Discovery of simplified sampangine derivatives as novel fungal biofilm inhibitors” (Eur J Med Chem, 2018).
Converted amounts (≈) assume the structure as drawn.

Key:
Type in all cases: functional
[1] = test system: Candida parapsilosis; test: Antifungal activity against Candida parapsilosis 22019 after 24 hrs by spectrophotometric analysis; conditions: Lodderomyces parapsilosis, 22019, 24 h
Outline: (§1)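 Broth microdilution in RPMI 1640, inoculum 5×10^3 CFU/mL, compounds from 6.4 mg/mL DMSO stocks, 35 ℃ for 24 h. Growth read as OD600; MIC80 taken as lowest concentration giving 80% growth inhibition. Triplicate.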

[2] = test system: Nannizzia gypsea; test: Antifungal activity against Microsporum gypseum Cmccfmza after 24 hrs by spectrophotometric analysis; outline: as §1
[3] = test system: Nakaseomyces glabratus; test: Antifungal activity against Candida glabrata 537 after 24 hrs by spectrophotometric analysis; conditions: Nakaseomyces glabratus, 537, 24 h; outline: as §1
[4] = test system: Aspergillus fumigatus; test: Antifungal activity against Aspergillus fumigatus 07544 after 24 hrs by spectrophotometric analysis; conditions: Aspergillus fumigatus, 07544, 24 h; outline: as §1
[5] = test system: Cryptococcus neoformans; test: Antifungal activity against Cryptococcus neoformans 32609 after 24 hrs by spectrophotometric analysis; conditions: Cryptococcus neoformans, 32609, 24 h; outline: as §1
[6] = test system: Candida albicans; test: Antifungal activity against Candida albicans SC5314 after 24 hrs by spectrophotometric analysis; conditions: SC5314, 24 h; outline: as §1
[7] = test system: Trichophyton rubrum; test: Antifungal activity against Trichophyton rubrum Cmccftla after 24 hrs by spectrophotometric analysis; outline: as §1

| SMILES | MIC80 [1] [µg/mL] | MIC80 [2] [µg/mL] | MIC80 [3] [µg/mL] | MIC80 [4] [µg/mL] | MIC80 [5] [µg/mL] | MIC80 [6] [µg/mL] | MIC80 [7] [µg/mL] |
| --- | --- | --- | --- | --- | --- | --- | --- |
| Cc1ccnc2c1C(=O)c1scc([N+](=O)[O-])c1C2=O | > 64 | 8 (≈ 29.2 µM) | 4 (≈ 14.6 µM) | > 64 | 4 (≈ 14.6 µM) | 4 (≈ 14.6 µM) | 4 (≈ 14.6 µM) |
| Cc1ccc(C(C)c2ccnc3c2C(=O)c2sc([N+](=O)[O-])cc2C3=O)o1 (stereo unspecified) | > 64 | 1 (≈ 2.71 µM) | > 64 | 32 (≈ 86.9 µM) | 0.25 (≈ 0.679 µM) | > 64 | 1 (≈ 2.71 µM) |
| CC(c1ccccc1)c1ccnc2c1C(=O)c1sc([N+](=O)[O-])cc1C2=O (stereo unspecified) | 4 (≈ 11 µM) | 1 (≈ 2.74 µM) | 8 (≈ 22 µM) | 4 (≈ 11 µM) | 0.5 (≈ 1.37 µM) | 4 (≈ 11 µM) | 1 (≈ 2.74 µM) |
| CC(C)c1cnc2c(c1)C(=O)c1sc([N+](=O)[O-])cc1C2=O | 4 (≈ 13.2 µM) | 1 (≈ 3.31 µM) | 4 (≈ 13.2 µM) | 4 (≈ 13.2 µM) | 0.5 (≈ 1.65 µM) | 2 (≈ 6.62 µM) | 1 (≈ 3.31 µM) |
| Cc1ccnc2c1C(=O)c1occc1C2=O | > 64 | > 64 | > 64 | > 64 | 64 (≈ 300 µM) | > 64 | > 64 |
| Cc1ccnc2c1C(=O)c1cn(C)cc1C2=O | > 64 | > 64 | > 64 | > 64 | > 64 | > 64 | 64 (≈ 283 µM) |
| O=Cc1ccnc2c1C(=O)c1sc([N+](=O)[O-])cc1C2=O | 8 (≈ 27.8 µM) | 2 (≈ 6.94 µM) | 0.125 (≈ 0.434 µM) | 16 (≈ 55.5 µM) | 8 (≈ 27.8 µM) | 4 (≈ 13.9 µM) | 1 (≈ 3.47 µM) |
| CC(C)(C)OC(=O)N1CCC(c2ccnc3c2C(=O)c2sc([N+](=O)[O-])cc2C3=O)CC1 | > 64 | 16 (≈ 36.1 µM) | > 64 | > 64 | 8 (≈ 18 µM) | 32 (≈ 72.2 µM) | 8 (≈ 18 µM) |
| O=C1c2cc([N+](=O)[O-])sc2C(=O)c2c(C(Br)Br)ccnc21 | 32 (≈ 74.1 µM) | 16 (≈ 37 µM) | 16 (≈ 37 µM) | 64 (≈ 148 µM) | 32 (≈ 74.1 µM) | 32 (≈ 74.1 µM) | 32 (≈ 74.1 µM) |
| CCc1cnc2c(c1)C(=O)c1sc([N+](=O)[O-])cc1C2=O | 1 (≈ 3.47 µM) | 0.25 (≈ 0.867 µM) | 1 (≈ 3.47 µM) | 2 (≈ 6.94 µM) | 0.25 (≈ 0.867 µM) | 0.5 (≈ 1.73 µM) | 0.5 (≈ 1.73 µM) |
| Cc1ccnc2c1C(=O)c1sccc1C2=O | > 64 | > 64 | 8 (≈ 34.9 µM) | 16 (≈ 69.8 µM) | 16 (≈ 69.8 µM) | 16 (≈ 69.8 µM) | 4 (≈ 17.4 µM) |
| CC(C)(C)OC(=O)/C=C/c1ccnc2c1C(=O)c1sc([N+](=O)[O-])cc1C2=O | 32 (≈ 82.8 µM) | 4 (≈ 10.4 µM) | > 64 | 32 (≈ 82.8 µM) | 4 (≈ 10.4 µM) | 16 (≈ 41.4 µM) | 8 (≈ 20.7 µM) |
| Cc1ccnc2c1[C@H](O)c1sc([N+](=O)[O-])cc1[C@H]2O (relative stereo) | > 64 | > 64 | > 64 | > 64 | > 64 | > 64 | > 64 |
| CC(C)(C)c1cnc2c(c1)C(=O)c1sc([N+](=O)[O-])cc1C2=O | 4 (≈ 12.6 µM) | 1 (≈ 3.16 µM) | 4 (≈ 12.6 µM) | 4 (≈ 12.6 µM) | 1 (≈ 3.16 µM) | 2 (≈ 6.32 µM) | 1 (≈ 3.16 µM) |
| Cc1ccnc2c1[C@H](O)c1sc([N+](=O)[O-])cc1[C@@H]2O (relative stereo) | 8 (≈ 28.7 µM) | 8 (≈ 28.7 µM) | 2 (≈ 7.19 µM) | 16 (≈ 57.5 µM) | 4 (≈ 14.4 µM) | 2 (≈ 7.19 µM) | 2 (≈ 7.19 µM) |
| CCOC(=O)c1ccnc2c1C(=O)c1sc([N+](=O)[O-])cc1C2=O | 4 (≈ 12 µM) | 4 (≈ 12 µM) | 4 (≈ 12 µM) | 8 (≈ 24.1 µM) | 4 (≈ 12 µM) | 2 (≈ 6.02 µM) | 1 (≈ 3.01 µM) |
| COc1ccccc1-c1ccnc2c1C(=O)c1sc([N+](=O)[O-])cc1C2=O | 16 (≈ 43.7 µM) | 16 (≈ 43.7 µM) | > 64 | 16 (≈ 43.7 µM) | 8 (≈ 21.8 µM) | 16 (≈ 43.7 µM) | 16 (≈ 43.7 µM) |
| Cc1ccnc2c1C(=O)c1ccn(C)c1C2=O | > 64 | > 64 | > 64 | > 64 | > 64 | > 64 | > 64 |
| CN(C)c1ccc(-c2ccnc3c2C(=O)c2sc([N+](=O)[O-])cc2C3=O)cc1 | 32 (≈ 84.3 µM) | 16 (≈ 42.2 µM) | > 64 | > 64 | 16 (≈ 42.2 µM) | 32 (≈ 84.3 µM) | 4 (≈ 10.5 µM) |
| O=C1c2cc([N+](=O)[O-])sc2C(=O)c2c(-c3ccco3)ccnc21 | 4 (≈ 12.3 µM) | 8 (≈ 24.5 µM) | 4 (≈ 12.3 µM) | 16 (≈ 49 µM) | 2 (≈ 6.13 µM) | 4 (≈ 12.3 µM) | 16 (≈ 49 µM) |
| CCC(C)n1ncn(-c2ccc(N3CCN(c4ccc(OCC5COC(Cn6cncn6)(c6ccc(Cl)cc6Cl)O5)cc4)CC3)cc2)c1=O (stereo unspecified) [ITRACONAZOLE] | 8 (≈ 11.3 µM) | 4 (≈ 5.67 µM) | 1 (≈ 1.42 µM) | 8 (≈ 11.3 µM) | 4 (≈ 5.67 µM) | 8 (≈ 11.3 µM) | 4 (≈ 5.67 µM) |
| CC(C)(C)OC(=O)/C=C\c1ccnc2c1C(=O)c1sc([N+](=O)[O-])cc1C2=O | > 64 | 4 (≈ 10.4 µM) | > 64 | > 64 | 4 (≈ 10.4 µM) | 32 (≈ 82.8 µM) | 4 (≈ 10.4 µM) |
| Cc1ccnc2c1C(=O)c1scc(N)c1C2=O | > 64 | > 64 | > 64 | > 64 | > 64 | 32 (≈ 131 µM) | > 64 |
| O=C1c2cc([N+](=O)[O-])sc2C(=O)c2c(C3CCNCC3)ccnc21 | > 64 | 64 (≈ 186 µM) | > 64 | > 64 | 32 (≈ 93.2 µM) | > 64 | > 64 |
| Cc1ccnc2c1C(=O)c1sc(N)cc1C2=O | > 64 | > 64 | > 64 | > 64 | > 64 | > 64 | 8 (≈ 32.7 µM) |
| Cc1ccnc2cc3cc([N+](=O)[O-])sc3cc12 | > 64 | > 64 | 16 (≈ 65.5 µM) | > 64 | > 64 | > 64 | 4 (≈ 16.4 µM) |
| O=C1c2cc([N+](=O)[O-])sc2C(=O)c2c(-c3ccccc3)ccnc21 | 8 (≈ 23.8 µM) | 4 (≈ 11.9 µM) | 16 (≈ 47.6 µM) | 32 (≈ 95.1 µM) | 4 (≈ 11.9 µM) | 8 (≈ 23.8 µM) | 8 (≈ 23.8 µM) |
| O=C1c2cc([N+](=O)[O-])sc2C(=O)c2c(-c3ccccc3[N+](=O)[O-])ccnc21 | > 64 | 8 (≈ 21 µM) | > 64 | 64 (≈ 168 µM) | 4 (≈ 10.5 µM) | 16 (≈ 42 µM) | 16 (≈ 42 µM) |
